Screening data deposited in PubChem by several laboratories.
Hits are enriched below; roughly 2.1% of the tested compounds scored in any of these assays.
Efflux pump mplx = inhibitors of Candida efflux pumps in yeast, primary screen, S. cerevisiae, Nile Red, multiplex. inhibition, % at 10 µM. 0.44% of 330,000 active. S. cerevisiae Candida pump triplex;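 active means plate passing quality check with inhibition over a set limit, or well fluorescence over plate mean plus 4 SD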;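 further: Nile Red retained in pooled yeast measured as flow cytometry median fluorescence; higher means more Nile Red kept so more efflux inhibition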
RTF Ca sens act = cardiac RTF calcium sensitivity activators, primary screen, biochemical, IANBD-TnC fluorescence, EC20 calcium | Troponin I, cardiac muscle (Homo sapiens) + Troponin T, cardiac muscle (Homo sapiens) + … | IANBD-labeled TnC RTF fluorescence at EC20 calcium; 0% EC20 calcium, 100% full calcium | activation, % at 7.2 µM | 0.24% of 340,000 active;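 active means activation above the mean over all tested compounds plus 3 SD, cut at about 30% in these data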;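 further: rise in fluorescence read as greater calcium sensitivity of cardiac thin filaments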
Cardiac RTF inh = cardiac RTF calcium sensitivity inhibitors, primary screen, biochemical, IANBD-TnC fluorescence, EC70 calcium; IANBD-labeled cardiac RTF, Ca2+ fluorescence; AID 493244, 2011; Troponin I, cardiac muscle (Homo sapiens) + Troponin T, cardiac muscle (Homo sapiens) + …; 0.12% of 340,000 active; inhibition, % at 7.15 µM;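 active means inhibition above the mean inhibition of all tested compounds plus 3 SD, cut at about 17% in these data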;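 further: assay run at fixed EC70 calcium of 1.6 mM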
UCH37 inh = inhibitors of human UCH37 deubiquitinase, primary screen, biochemical, Ub-AMC cleavage, fluorescence; purified proteasome/UCH37; 0.33% of 330,000 active; inhibition, % (concentration not given with the values);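 active means mean inhibition over replicate wells above about 20%, limit read from the data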
Target sequence (Q9Y5K5 whole entry, looked up): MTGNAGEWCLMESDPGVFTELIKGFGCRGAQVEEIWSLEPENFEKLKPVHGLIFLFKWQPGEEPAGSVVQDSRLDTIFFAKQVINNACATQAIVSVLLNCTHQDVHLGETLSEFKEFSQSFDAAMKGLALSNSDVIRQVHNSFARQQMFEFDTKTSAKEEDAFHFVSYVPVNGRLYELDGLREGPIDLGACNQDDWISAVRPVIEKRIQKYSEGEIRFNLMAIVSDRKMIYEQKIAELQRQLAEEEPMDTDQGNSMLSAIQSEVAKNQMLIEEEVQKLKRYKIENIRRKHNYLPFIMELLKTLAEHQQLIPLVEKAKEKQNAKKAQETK
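Material: Human UCH37 enzyme supplied as purified proteasome complex | Schedule: 30 min preincubation with enzyme, 25 min cleavage at room temperature | Detection: AMC fluorescence 355/460 nm | Measure: % inhibition of Ub-AMC cleavage fluorescence | Controls: Wells without proteasome as full block, compound-free enzyme plus substrate as uninhibited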
ARNT TACC3 PPI = disruptors of ARNT/TACC3 protein interaction, primary screen, biochemical, AlphaScreen, single concentration. Transforming acidic coiled-coil-containing protein 3 (Homo sapiens), Q9Y6A5. AlphaScreen His-ARNT PAS-B/GST-TACC3 binding, luminescence; TACC3 fragment carries E629A point mutation. inhibition, % at 9.99 µM. 0.66% of 390,000 active. AID 623870, 2012;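 active means mean inhibition of replicates at least 50% and at least half of replicates each reaching 50%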
SUMO Mot1 rescue = yeast Mot1-301 growth rescue at high temperature, primary screen, SUMOylation pathway inhibitor project, S. cerevisiae, ATP luminescence, 38.5C | S. cerevisiae Mot1-301 growth rescue; percent above DMSO median, 100 means doubled | growth rescue, % at 18.8 µM | 1% of 320,000 active;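 active means every valid replicate shows activation above 250% relative to neutral control wells; inactive means the rest, any valid replicate at or below 250%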
Yeast cmpd fluor = counter-screen for efflux pump inhibitors: compound fluorescence | AID 588517 | shares compounds with Efflux pump mplx | 4% of 1,700 active | fluorescence ratio to DMSO, % at 10 µM | S. cerevisiae AD/pABC3, flow cytometry;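 active means fluorescence ratio to DMSO above its plate's cutoff, the plate mean ratio plus 5 SD, cut at about 210% in these data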;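 further: unstained yeast with no Nile Red so the signal is compound autofluorescence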
CaMdr1 efflux inh = inhibitors of Candida albicans Mdr1 efflux, confirmation, flow cytometry, singleplex, Cherry Pick1 set; shares compounds with Efflux pump mplx; S. cerevisiae AD/CaMDR1, Nile Red efflux; inhibition, % at 10 µM; 1% of 1,700 active; in the data active means inhibition above about 26%;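 further: higher means more Nile Red retained so more efflux inhibition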
CaCdr2 efflux inh = inhibitors of Candida albicans Cdr2 efflux pump, confirmation, S. cerevisiae AD/CaCDR2, flow cytometry, cherry pick 1, singleplex; shares compounds with Efflux pump mplx; Nile Red retention ratio vs DMSO, % at 10 µM; 4% of 1,700 active; Nile Red retention; AID 588520, 2011; in the data active means Nile Red retention ratio vs DMSO above about 190%;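 further: higher ratio means more blocking of Cdr2 efflux of the dye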
CaCdr1 efflux inh = inhibitors of Candida albicans Cdr1 efflux pump, confirmation, S. cerevisiae AD/CaCDR1, flow cytometry, cherry pick 1, singleplex | shares compounds with Efflux pump mplx | Nile Red efflux | inhibition, % at 10 µM | 1% of 1,700 active;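 active means inhibition above the screen-wide mean plus twice its standard deviation, cut at about 32% in these data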
Numbers stand for hits; n = inactive; x = no result given; + = active, no number.

SMILES	Efflux pump mplx	RTF Ca sens act	Cardiac RTF inh	UCH37 inh	ARNT TACC3 PPI	SUMO Mot1 rescue	Yeast cmpd fluor	CaMdr1 efflux inh	CaCdr2 efflux inh	CaCdr1 efflux inh
O=c1[nH]c(C2CCN(S(=O)(=O)c3ccc4c(c3)OCCO4)CC2)nc2c1nnn2Cc1ccccc1F	1.0	n	n	x	n	n	n	n	n	n
COc1ccc(C=NNC(=O)c2sccc2C)c2ccccc12	x	x	x	n	x	x	x	x	x	x
CN(C)/C(CN1CCN(C=O)CC1)=C1\N=C(c2ccccc2)OC1=O	0.5	n	n	20.0	n	n	n	n	n	n
O=C(NC(=S)N1CCN(Cc2ccc3c(c2)OCO3)CC1)c1ccc(Cl)cc1	28	n	n	n	n	n	n	n	n	n
CNC(=O)N(O)C1N(N=Cc2ccccc2OC)C(=S)SC1(C)C (centres undefined)	x	x	x	n	x	x	x	x	x	x
Cc1ccc(S(=O)(=O)c2ccc(Cl)cc2)cc1S(=O)(=O)N(C)CC(=O)O	15	n	n	n	n	n	n	n	n	n
Cc1ccc(N2C(=O)/C(=C/c3cccnc3)SC2=S)cc1	n	n	n	n	n	n	x	x	x	x
COc1cc(NC(=S)N2CCC(C(N)=O)CC2)cc(OC)c1	n	n	n	n	n	n	x	x	x	x
COc1cccc(NC(=S)N2CCN(c3ccccn3)CC2)c1	16	n	n	n	n	n	n	n	n	n
O=C(CN1CCOCC1)NN=C/C(Br)=C\c1ccccc1	x	x	x	n	x	x	x	x	x	x
CC(/C=C1\SC(=S)N(NC(=O)c2ccncc2)C1=O)=C\c1ccccc1	n	n	n	n	n	n	n	n	n	n
COc1ccc(C=NNc2nc(-c3ccc(C)cc3)c(C#N)c(=O)[nH]2)cc1	x	x	x	n	x	x	x	x	x	x
O=C(O)CCN1C(=O)/C(=C/c2ccc(-c3nc4ccccc4s3)o2)SC1=S	1.9	n	n	n	64	n	n	n	+	n
COc1ccc(/C=C/c2nc3ccccc3n2C)cc1	n	n	n	n	n	n	x	x	x	x
N#Cc1c(Sc2ncc(C(F)(F)F)cc2Cl)nsc1CC=NOCc1c(F)cccc1Cl	x	x	x	n	x	x	x	x	x	x
COc1ccc(-c2cc(C(=O)Nc3cc(S(=O)(=O)N4CCOCC4)ccc3N3CCOCC3)c3ccccc3n2)cc1	0.8	n	n	n	n	n	n	n	n	n
Cc1ccc(/C=c2\sc3nc(-c4cccs4)nn3c2=O)o1	0.5	n	n	x	n	n	n	n	n	n
CN(c1ccccc1)c1ccc(/C=C(\C#N)c2nnc3n2CCCCC3)cc1[N+](=O)[O-]	16.4	n	n	n	n	n	n	n	n	n
Cc1[nH]c2ccccc2c1C(=O)C(C)OC(=O)c1ccc([N+](=O)[O-])o1 (centres undefined)	0.4	n	n	n	n	n	n	n	n	n
O=C(NN=Cc1ccc(OCC(=O)N2CCCCC2)cc1)c1ccccc1O	x	x	x	n	x	x	x	x	x	x
CC(C)(CNC(=O)/C=C/c1ccc(F)cc1)CNC(=O)/C=C/c1ccc(F)cc1	12.6	n	n	n	n	n	n	n	n	n
CC(C)(C)NC(=O)C(c1ccc(F)cc1)N(C(=O)CCC(=O)Nc1ccccn1)C1CCCC1 (centres undefined)	2.4	n	n	n	n	n	n	n	n	n
O=C(C1CCC1)N1CCc2cc(S(=O)(=O)NCCN3CCN(c4ccccc4F)CC3)ccc21	1.1	n	n	n	n	n	n	n	n	n
COc1ccccc1N1CCN(Cc2cc(Br)c(O)c3ncccc23)CC1	n	n	n	n	x	n	x	x	x	x
CCCCNC(=O)OCC(CC)NC(=O)OC(C)C (centres undefined)	1.9	n	n	n	n	n	n	n	n	n
SMILES	Efflux pump mplx	RTF Ca sens act	Cardiac RTF inh	UCH37 inh	ARNT TACC3 PPI	SUMO Mot1 rescue	Yeast cmpd fluor	CaMdr1 efflux inh	CaCdr2 efflux inh	CaCdr1 efflux inh
O=C(Nc1ccccc1O)c1ccc2c(c1)C(=O)N(N1C(=O)c3ccccc3C1=O)C2=O	n	n	n	n	n	n	x	x	x	x
Cc1ccc(-c2ccc(C=NNC(=O)c3cc4c(ccc5ccccc54)o3)o2)cc1[N+](=O)[O-]	x	x	x	n	x	x	x	x	x	x
COc1ccc(C(=O)NN=Cc2sc(=O)n(Cc3cccc(C(=O)O)c3)c2Cl)cc1	x	x	x	n	x	x	x	x	x	x
COc1ccc(OC)c(NC(=O)NNC(=O)COc2ccc(-c3ccccc3)cc2)c1	n	n	n	n	n	n	x	x	x	x
O=C(NN=Cc1cccnc1)c1cc(-c2ccc(Cl)s2)[nH]n1	x	x	x	n	x	x	x	x	x	x
O=S(=O)(c1cccc2cccnc12)N1CCN(c2ccccc2)CC1	17	n	n	n	n	n	n	n	n	n
Cc1nc(NC(=S)NC(=O)c2ccco2)sc1C(=O)N(C)C	5.7	n	n	n	n	n	n	n	n	n
CCOc1ccccc1C(=O)NC(C(=O)OCC(=O)Nc1nnc(-c2ccccc2)o1)C(C)C (centres undefined)	n	n	n	n	x	n	x	x	x	x
COC(=O)c1nn(-c2ccccc2)c(=O)cc1Sc1ccc(Cl)cc1	0.6	n	n	n	n	n	n	n	n	n
O=C(Nc1nccs1)c1cc(-c2ccccc2)nc2ccccc12	10.8	n	n	n	n	n	n	n	n	n
COc1ccc(NC(=O)c2c[nH]n3c(=O)cc(C4CCN(C(=O)OC(C)(C)C)CC4)nc23)cc1Cl	1.1	n	n	n	n	n	n	n	n	n
O=C(C1CC1)N1CCc2cc(S(=O)(=O)NCCCN3CCCCC3)ccc21	n	n	n	n	n	n	x	x	x	x
CC(C)CNC(=O)COC(=O)c1c2c(nc3ccccc13)/C(=C/c1cccs1)CC2	n	n	n	n	n	n	x	x	x	x
CCO[C@@H]1OC(C(=O)Nc2ccccc2)=C[C@H](c2ccc(Br)cc2)[C@H]1CCCO	0.8	n	n	n	n	n	n	n	n	n
Cc1[nH][nH]c(=O)c1C(c1cc2c(cc1Br)OCO2)c1c(C)[nH][nH]c1=O	n	n	n	n	n	n	x	x	x	x
